Results on 2 molecules are retold here after ChEMBL document CHEMBL3352570, “ST7612AA1, a thioacetate-ω(γ-lactam carboxamide) derivative selected from a novel generation of oral HDAC inhibitors” (J Med Chem, 2014).

Each structure is given as a SMILES string. A value given as a limit tells only on which side of the number the result lay.

A short description of series [1]: Half life in human hepatocytes at 5 uM by LCMS/MS analysis. It is filed as ADME, cell-based, Hepatocyte. The method in brief:
(§1)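 Incubation in human hepatocytes. […] Values are means of at least three experiments.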

Series [2] in a line: Intrinsic clearance in human hepatocytes assessed per million cells at 5 uM by LCMS/MS analysis. It is filed as ADME, cell-based, Hepatocyte. The settings on record: read-out: CLH. The method in brief:
as §1

Series [3] in a line: Stability of the compound in aqueous solution at pH 1.2 after 3 hrs. The note with it: buffer, pH 1.2, 3 h.
Series [4] can be described thus: Stability of the compound in aqueous solution at pH 7.4 after 24 hrs. It is filed as physicochemical. The note with it: buffer, pH 7.4, 24 h. The method in brief:
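Stability in aqueous solution at pH 7.4 over 24 h.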

Series [5] deals with Mus musculus. The series can be described thus: Toxicity in human A2780 cells xenografted athymic nude mouse assessed as body weight loss at 100 mg/kg, po qd for 5 days a week for 2 weeks. The class given is organism-based. Also noted: dose 100 mg/kg, route oral. The note with it: in vivo. The method in brief: (§2)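 Nude mice (female, athymic, 5–6 weeks) carried sc right-flank xenografts of 5 × 10⁶ cells per 100 μL. Oral treatment once daily started 3 days after inoculation.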

Series [6] concerns A2780. Description: Antitumor activity against human A2780 cells xenografted in athymic nude mouse assessed as tumor volume inhibition at 60 mg/kg, po qd for 5 days a week for 3 weeks. The settings on record: in the assay text read “for 2 weeks” for “for 3 weeks”. It is filed as functional. In outline: (§3)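 Female athymic nude mice, 5–6 weeks old, were inoculated sc in the right flank with 5 × 10⁶ exponentially growing tumor cells per 100 μL. Oral dosing once daily began 3 days after tumor injection, in Solutol HS15 diluted 1/20 in water. Tumor volume inhibition was calculated as TVI% = 100 − [(mean TV treated/mean TV control) × 100].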

Series [7] concerns NCI-H460. Description: Cytotoxicity against human NCI-H460 cells after 24 hrs by SRB assay. It is filed as functional, cell-based. The settings on record: NCI-H460, 24 h. In outline:
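NCI-H460 cells were grown in RPMI-1640 with L-glutamine, 10% heat-inactivated FCS and 50 μg/mL gentamicin. Cells were seeded at about 10% confluence and allowed to recover for 24 h. They were exposed to varying concentrations for 24 h, washed, then cultured a further 48 h. Surviving cells were measured by SRB. IC50 is the 50% reduction in cell number versus vehicle, from dose–response curve fitting; means of at least three experiments.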
A general note: In SRB staining, fixed cells bind dye roughly in proportion to their protein.

The subject of series [8] is Mus musculus. The series can be described thus: Toxicity in human A2780 cells xenografted athymic nude mouse assessed as body weight loss at 60 mg/kg, po qd for 5 days a week for 3 weeks. It is filed as organism-based. Also noted: dose 60 mg/kg, route oral. The settings on record: in vivo, in the assay text read “for 2 weeks” for “for 3 weeks”. The method in brief:
as §2

For series [9], the target named is Histone deacetylase. The series can be described thus: Inhibition of HDAC-mediated histone H4 deacetylation in human NCI-H460 cells after 3 hrs by Western blot analysis. The class given is cell-based. In outline:
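NCI-H460 cells were plated the day before and treated 3 h across a dose range. Cells were washed with DPBS containing 5 mM NaB and lysed in HNB buffer with 1% NP-40. Histones were acid-extracted from nuclei with 0.4 equiv/L H2SO4 and precipitated with acetone. Blots were probed for acetyl-H4 against total H4. Read-out was ECL and densitometry after normalization; IC50 fitted; means of at least two experiments.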
For orientation: Immunoblotting shows a protein as a band on a membrane.

The nature of series [10]: Efflux ratio of permeability from apical to basolateral side to basolateral to apical side of human Caco2 cells. The settings on record: caco-2. The class given is ADME, cell-based. The method in brief: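 Caco-2 monolayers; the efflux ratio is flux in the apical-to-basolateral direction over flux in the basolateral-to-apical direction. Means of at least three experiments.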

Series [11] is described as follows: Cytotoxicity against human HCT116 cells after 24 hrs by SRB assay. It is filed as functional, cell-based. The note with it: HCT-116, 24 h. In outline:
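HCT116 cells were cultured in McCoy's 5A with L-glutamine, 10% heat-inactivated FCS and 50 μg/mL gentamicin. After seeding at about 10% confluence and a 24 h recovery, they received drug for 24 h. Drug was washed out and cells were incubated 48 h more before SRB staining. IC50 is the 50% cell-number reduction versus vehicle, from fitted dose–response curves; means of at least two experiments.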

Series [12] is described as follows: Antitumor activity against human HCT116 cells xenografted in athymic nude mouse assessed as tumor volume inhibition at 60 mg/kg, po qd for 5 days a week for 3 weeks. The class given is functional. The settings on record: HCT-116. In outline:
as §3
(In xenograft studies the graft and the host belong to different species.)

A short description of series [13]: Solubility of the compound in Solutol HS15.
Series [14] is described as follows: Efflux ratio of permeability from apical to basolateral side to basolateral to apical side of human Caco2 cells in presence of digoxin. The class given is ADME, cell-based. The settings on record: caco-2. In outline:
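Caco-2 AB/BA flux ratio measured with digoxin coincubated with test and reference compounds. Means of at least three experiments.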

Series [15] concerns the target Histone deacetylase. Description: Inhibition of HDAC-mediated tubulin deacetylation in human NCI-H460 cells after 3 hrs by Western blot analysis. The class given is cell-based. In outline:
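Cells (NCI-H460) were treated for 3 h with graded concentrations. The cytoplasmic fraction was collected after HNB/1% NP-40 lysis and centrifugation of nuclei at 2000g. This fraction was resolved by SDS-PAGE and probed for acetylated α-tubulin against α-tubulin and β-actin. Bands were detected by ECL and quantified by densitometry after normalization; IC50 fitted; means of at least two experiments.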

Series [16] concerns Mus musculus. Description: Toxicity in human HCT116 cells xenografted athymic nude mouse assessed as body weight loss at 60 mg/kg, po qd for 5 days a week for 3 weeks. The class given is organism-based, HCT-116. On the set-up: dose 60 mg/kg, route oral. The note with it: in vivo. The method in brief:
as §2

What is called half-life is the time in which the quantity being followed falls by half. A high value points to slow loss. `O=C(CCCCCCC(=O)Nc1ccccc1)NO` [VORINOSTAT] had a half-life at 5 µM in series [1] of 47.5 min. The hepatocyte CLint at 5 µM in series [2] stood at 14.7 µL/min/1e6 cells. The Stability result in series [3] and in series [4] was “Stable” each time. Also, in series [5], the Activity was 4%.

In general, inhibition in vivo refers to how much of the control response was suppressed. As a reminder, the IC50 is the concentration needed to halve the response being measured. One may read the solubility as the dissolved amount per volume that the medium holds. Low readings indicate a poorly soluble substance, high ones a readily soluble substance. Consider `CC(=O)SCCCCC[C@H](NC(=O)[C@H]1CCC(=O)N1)C(=O)Nc1ccccc1`, for which the inhibition in vivo at 60 mg/kg turned out to be 89% in series [6] and 62% in [12]. Also, the concentration for half-maximal inhibition (IC50) in series [7] worked out at 70 nM; in series [9], 5 nM; in series [11], 75 nM; in series [15], 200 nM. In [1], this molecule came in with a half-life at 5 µM of 2.7 min. Also, the hepatocyte CLint at 5 µM in [2] was found to be 252 µL/min/1e6 cells. Besides, the Activity in series [8] was found to be 7%; in series [16], 1%. In addition, the values for the Ratio in [10] and in [14] were 6.9 and 4.2, respectively. The solubility in series [13] was greater than 10000 µg/mL.
